ChEMBL document CHEMBL3877264, “Quinolidene-rhodanine conjugates: Facile synthesis and biological evaluation” (Eur J Med Chem, 2017)
In brackets after ≈: the same amount, converted by molar mass.

Columns and labels:
[1] = Selectivity index, ratio of GI50 for human PANC1 cells to MIC for Mycobacterium tuberculosis H37Ra ATCC 25177 at dormant stage; format: toxicity, cell-based, PANC-1; details: read-out: Selectivity Index
Summary of the method: (§1)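 SI is the cell-line GI50 divided by the dormant-stage mycobacterial MIC. […] THP-1 macrophages were PMA-differentiated for 24 h.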

[2] = system: Mycobacterium tuberculosis; assay: Growth inhibition of Mycobacterium bovis BCG ATCC 35743 at dormant stage at 1.56 ug/ml measured after 12 days by nitrate reductase dye based two fold dilution method relative to control; format: functional; details: BCG str. ATCC 35743, 288 h, read-out: GI
Summary of the method: (§2)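 M. bovis BCG was grown in Dubos medium and assayed in Mycobacterium pheli minimal medium (pH 6.6), with compounds from DMSO stocks. Incubation lasted 8 days for active and 12 days for dormant cultures. Viability was read by nitrate reductase at 540 nm against cell-free blanks, with vehicle set as 100% growth. Primary screen was at 30, 10 and 3 µg/ml, in triplicate, mean ± SD. MIC was taken from dose-response curves.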

[3] = system: Aspergillus flavus; assay: Antifungal activity against Aspergillus flavus NCIM 539 by standard agar method; format: functional
Summary of the method: (§3)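 MICs determined by standard agar method; DMSO as solvent control.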

[4] = system: Bacillus subtilis; assay: Growth inhibition of Bacillus subtilis NCIM 2079 at 30 ug/ml measured after 12 hrs relative to control; format: functional; details: NCIM 2079, 12 h, read-out: GI
Summary of the method: (§4)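 Bacteria grown in LB at 37 °C and 180 rpm to OD 1. Compounds added to wells, then 0.1% inoculum of 1 OD culture (620 nm). Growth read as OD at 620 nm after 8 h for gram-negative and after 12 h for gram-positive strains.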

[5] = system: Mycobacterium tuberculosis; assay: Growth inhibition of Mycobacterium bovis BCG ATCC 35743 at dormant stage at 12.5 ug/ml measured after 12 days by nitrate reductase dye based two fold dilution method relative to control; format: functional; details: BCG str. ATCC 35743, 288 h, read-out: GI
[6] = system: Aspergillus niger; assay: Antifungal activity against Aspergillus niger NCIM 1196 by standard agar method; format: functional; summary of the method: as §3
[7] = system: Mycobacterium tuberculosis; assay: Growth inhibition of Mycobacterium bovis BCG ATCC 35743 at active stage at 12.5 ug/ml measured after 8 days by nitrate reductase dye based two fold dilution method relative to control; format: functional; details: BCG str. ATCC 35743, 192 h, read-out: GI
[8] = system: Mycobacterium tuberculosis; assay: Growth inhibition of Mycobacterium tuberculosis H37Ra ATCC 25177 at dormant stage measured after 12 days by XTT dye based two fold dilution method; format: functional; details: H37Ra ATCC 25177, 288 h
Summary of the method: (§5)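 MTB H37Ra was grown in Dubos medium, then exposed in Mycobacterium pheli minimal medium (pH 6.6) to compounds dissolved in DMSO. The assay ended on day 8 (active) or day 12 (dormant). Viable cells were measured by XTT reduction menadione assay at 470 nm, blank-corrected, relative to vehicle control. Triplicates were expressed as mean ± SD. MIC came from dose-response curves.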

[9] = system: Mycobacterium tuberculosis; assay: Growth inhibition of Mycobacterium tuberculosis H37Ra ATCC 25177 at active stage at 3.13 ug/ml measured after 8 days by XTT dye based two fold dilution method relative to control; format: functional; details: H37Ra ATCC 25177, 192 h, read-out: GI; summary of the method: as §5
[10] = Cytotoxicity against […]-differentiated human THP1 cells measured after 48 hrs by MTT assay; format: toxicity, cell-based, THP-1
Summary of the method: (§6)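 MTT assay with 48 h compound exposure. THP-1 macrophages made by 24 h PMA treatment. Each concentration tested in triplicate in one experiment. % cytotoxicity = (control−test)/(control−blank)×100, with control = cells + DMSO and blank = medium without cells. IC50 from % survival versus concentration plots.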

[11] = system: Candida albicans; assay: Antifungal activity against Candida albicans NCIM 3471 by standard agar method; format: functional; summary of the method: as §3
[12] = system: Mycobacterium tuberculosis; assay: Growth inhibition of Mycobacterium bovis BCG ATCC 35743 at active stage at 25 ug/ml measured after 8 days by nitrate reductase dye based two fold dilution method relative to control; format: functional; details: BCG str. ATCC 35743, 192 h, read-out: GI; summary of the method: as §2
[13] = Selectivity index, ratio of GI50 for human A549 cells to MIC for Mycobacterium tuberculosis H37Ra ATCC 25177 at dormant stage; format: toxicity, cell-based; details: read-out: Selectivity Index; summary of the method: as §1
[14] = Selectivity index, ratio of GI50 for HUVEC to MIC for Mycobacterium tuberculosis H37Ra ATCC 25177 at dormant stage
[15] = system: Staphylococcus aureus; assay: Growth inhibition of Staphylococcus aureus NCIM 2010 at 3 ug/ml measured after 12 hrs relative to control; format: functional; details: NCIM 2010, 12 h, read-out: GI; summary of the method: as §4
[16] = Cytotoxicity against human HeLa cells measured after 48 hrs by MTT assay; format: toxicity, cell-based
[17] = system: Mycobacterium tuberculosis; assay: Growth inhibition of Mycobacterium tuberculosis H37Ra ATCC 25177 at active stage measured after 8 days by XTT dye based two fold dilution method; format: functional; details: H37Ra ATCC 25177, 192 h; summary of the method: as §5
[18] = system: Mycobacterium tuberculosis; assay: Growth inhibition of Mycobacterium tuberculosis H37Ra ATCC 25177 at dormant stage at 1.56 ug/ml measured after 12 days by XTT dye based two fold dilution method relative to control; format: functional; details: H37Ra ATCC 25177, 288 h, read-out: GI; summary of the method: as §5
[19] = system: Mycobacterium tuberculosis; assay: Growth inhibition of Mycobacterium tuberculosis H37Ra ATCC 25177 at dormant stage at 50 ug/ml measured after 12 days by XTT dye based two fold dilution method relative to control; format: functional; details: H37Ra ATCC 25177, 288 h, read-out: GI; summary of the method: as §5
[20] = system: Pseudomonas fluorescens; assay: Growth inhibition of Pseudomonas fluorescens NCIM 2036 at 10 ug/ml measured after 8 hrs relative to control; format: functional; details: NCIM 2036, 8 h, read-out: GI; summary of the method: as §4
[21] = system: Pseudomonas fluorescens; assay: Growth inhibition of Pseudomonas fluorescens NCIM 2036 at 30 ug/ml measured after 8 hrs relative to control; format: functional; details: NCIM 2036, 8 h, read-out: GI; summary of the method: as §4
[22] = Selectivity index, ratio of GI50 for […]-differentiated human THP1 cells to MIC for Mycobacterium tuberculosis H37Ra ATCC 25177 at dormant stage; format: toxicity, cell-based, THP-1; details: read-out: Selectivity Index; summary of the method: as §1
[23] = Cytotoxicity against human A549 cells assessed as growth inhibition at 100 ug/ml measured after 48 hrs by MTT assay relative to control; format: toxicity, cell-based; details: read-out: GI
[24] = Cytotoxicity against human THP1 cells measured after 48 hrs by MTT assay; format: toxicity, cell-based, THP-1; summary of the method: as §6
[25] = system: Mycobacterium tuberculosis; assay: Growth inhibition of Mycobacterium bovis BCG ATCC 35743 at dormant stage at 100 ug/ml measured after 12 days by nitrate reductase dye based two fold dilution method relative to control; format: functional; details: BCG str. ATCC 35743, 288 h, read-out: GI; summary of the method: as §2
[26] = system: Mycobacterium tuberculosis; assay: Growth inhibition of Mycobacterium bovis BCG ATCC 35743 at dormant stage at 25 ug/ml measured after 12 days by nitrate reductase dye based two fold dilution method relative to control; format: functional; details: BCG str. ATCC 35743, 288 h, read-out: GI; summary of the method: as §2
[27] = Cytotoxicity against primary HUVEC assessed as growth inhibition at 100 ug/ml measured after 48 hrs by MTT assay relative to control; format: toxicity, cell-based; details: human, read-out: GI
[28] = Selectivity index, ratio of GI50 for HUVEC to MIC for Mycobacterium bovis BCG ATCC 35743 at dormant stage; details: pooled result: one value given for 6 cell lines, strains, targets or settings; summary of the method: as §1
[29] = system: Mycobacterium tuberculosis; assay: Growth inhibition of Mycobacterium tuberculosis H37Ra ATCC 25177 at active stage at 12.5 ug/ml measured after 8 days by XTT dye based two fold dilution method relative to control; format: functional; details: H37Ra ATCC 25177, 192 h, read-out: GI

Compound | selectivity ratio [1] | inhibition of growth at 1.56 µg/mL [2] [%] | MIC [3] [µg/mL] | inhibition of growth at 30 µg/mL [4] [%] | inhibition of growth at 12.5 µg/mL [5] [%] | MIC [6] [µg/mL] | inhibition of growth at 12.5 µg/mL [7] [%] | IC50 [8] [µg/mL] | IC90 [8] [µg/mL] | inhibition of growth at 3.13 µg/mL [9] [%] | GI50 at 48 h [10] [µg/mL] | MIC [11] [µg/mL] | inhibition of growth at 25 µg/mL [12] [%] | selectivity ratio [13] | Selectivity Index [14] | inhibition of growth at 3 µg/mL [15] [%] | GI50 at 48 h [16] [µg/mL] | IC50 [17] [µg/mL] | IC90 [17] [µg/mL] | inhibition of growth at 1.56 µg/mL [18] [%] | further results
Cc1cccc2cc(/C=C3\SC(=S)NC3=O)c(Cl)nc12 | 7.8 | -20.5 | 100 (≈ 312 µM) | 6.66 | 95.4 | 150 (≈ 468 µM) | 99.5 | 7.6 (≈ 23.7 µM) | 12.9 (≈ 40.2 µM) | 39.9 | > 100 | 200 (≈ 623 µM) | 99.3 | 7.8 | 7.8 | -3.27 | > 100 | 4.8 (≈ 15 µM) | 18.2 (≈ 56.7 µM) | -17.5 | inhibition of growth at 50 µg/mL [19]: 99.8%; inhibition of growth at 10 µg/mL [20]: 22.9%; inhibition of growth at 30 µg/mL [21]: 59%; selectivity ratio [22]: 7.8; inhibition at 48 h, 100 ug/ml [23]: 32.9%; GI50 at 48 h [24]: > 100 µg/mL; inhibition of growth at 100 µg/mL [25]: 95%; inhibition of growth at 25 µg/mL [26]: 101%; inhibition at 48 h, 100 ug/ml [27]: 14.9%; Selectivity Index [28]: 10.4; inhibition of growth at 12.5 µg/mL [29]: 76.3%
O=C1NC(=S)S/C1=C\c1cc2cc(Cl)ccc2nc1Cl | 15.6 | 60.5 | 125 (≈ 366 µM) | 101 | 100 | 150 (≈ 440 µM) | 99.5 | 2.2 (≈ 6.45 µM) | 6.3 (≈ 18.5 µM) | 81.1 | > 100 | 100 (≈ 293 µM) | 99.9 | 15.6 | 15.6 | 101 | > 100 | 1.9 (≈ 5.57 µM) | 3.8 (≈ 11.1 µM) | 32.4 | inhibition of growth at 50 µg/mL [19]: 86.4%; inhibition of growth at 10 µg/mL [20]: 101%; inhibition of growth at 30 µg/mL [21]: 99.8%; selectivity ratio [22]: 15.6; inhibition at 48 h, 100 ug/ml [23]: 26.9%; GI50 at 48 h [24]: > 100 µg/mL; inhibition of growth at 100 µg/mL [25]: 98.7%; inhibition of growth at 25 µg/mL [26]: 100%; inhibition at 48 h, 100 ug/ml [27]: 25.9%; Selectivity Index [28]: 43.7; inhibition of growth at 12.5 µg/mL [29]: 99.3%
CCOc1ccc2nc(Cl)c(/C=C3\SC(=S)NC3=O)cc2c1 | 28.6 | 75.5 | 50 (≈ 143 µM) | 98.5 | 101 | 25 (≈ 71.3 µM) | 98.2 | 2.3 (≈ 6.56 µM) | 3.5 (≈ 9.98 µM) | 94.8 | > 100 | 125 (≈ 356 µM) | 98.6 | 28.6 | 28.6 | 42.7 | > 100 | 1.9 (≈ 5.42 µM) | 2.8 (≈ 7.98 µM) | -9.88 | inhibition of growth at 50 µg/mL [19]: 93%; inhibition of growth at 10 µg/mL [20]: 41%; inhibition of growth at 30 µg/mL [21]: 76%; selectivity ratio [22]: 28.6; inhibition at 48 h, 100 ug/ml [23]: 23.9%; GI50 at 48 h [24]: > 100 µg/mL; inhibition of growth at 100 µg/mL [25]: 99.5%; inhibition of growth at 25 µg/mL [26]: 100%; inhibition at 48 h, 100 ug/ml [27]: 33%; Selectivity Index [28]: 50; inhibition of growth at 12.5 µg/mL [29]: 101%
COc1ccc2nc(Cl)c(/C=C3\SC(=S)NC3=O)cc2c1 | 20.8 | -28.8 | 100 (≈ 297 µM) | 21.2 | 93.8 | 150 (≈ 445 µM) | 96 | 3.3 (≈ 9.8 µM) | 4.7 (≈ 14 µM) | 38.4 | > 100 | 150 (≈ 445 µM) | 88.2 | 20.8 | 20.8 | 68.7 | > 100 | 6.9 (≈ 20.5 µM) | 14.3 (≈ 42.5 µM) | -25.3 | inhibition of growth at 50 µg/mL [19]: 90.5%; inhibition of growth at 10 µg/mL [20]: 81.8%; inhibition of growth at 30 µg/mL [21]: 70.9%; selectivity ratio [22]: 20.8; inhibition at 48 h, 100 ug/ml [23]: 22.2%; GI50 at 48 h [24]: > 100 µg/mL; inhibition of growth at 100 µg/mL [25]: 97.7%; inhibition of growth at 25 µg/mL [26]: 81.6%; inhibition at 48 h, 100 ug/ml [27]: 29.4%; Selectivity Index [28]: 14.7; inhibition of growth at 12.5 µg/mL [29]: 85.2%
